According to ChEMBL document CHEMBL1150144, “Total synthesis and biological evaluation of (5Z,9Z)-5,9-hexadecadienoic acid, an inhibitor of human topoisomerase I” (J Nat Prod, 2002):
Converted amounts (≈) assume the structure as drawn. One block for each molecule: values may come before it. The source made the active and inactive calls. The calls are words filed in the database; no cut-off is given here.

Columns and labels:
Staphylococcus aureus = experiment: Antimicrobial activity against Staphylococcus aureus ATCC 25923 after overnight incubation; format: functional
How it was run: (§1)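 MIC read after overnight incubation of fatty acid with each organism at 37 °C. Endpoint was the highest dilution preventing growth, compared with an uninoculated chemical-control well. Data come from at least three separate experiments in duplicate.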

[1] = molecular target: T1, DNA topoisomerase 1 (Homo sapiens) (UniProt P11387); experiment: Inhibition of human DNA topoisomerase 1 assessed as inhibition of uncoiling of supercoiled Tetrahymena pHOT1 DNA at […] after 30 mins by agarose gel electrophoresis
T1 sequence (whole entry): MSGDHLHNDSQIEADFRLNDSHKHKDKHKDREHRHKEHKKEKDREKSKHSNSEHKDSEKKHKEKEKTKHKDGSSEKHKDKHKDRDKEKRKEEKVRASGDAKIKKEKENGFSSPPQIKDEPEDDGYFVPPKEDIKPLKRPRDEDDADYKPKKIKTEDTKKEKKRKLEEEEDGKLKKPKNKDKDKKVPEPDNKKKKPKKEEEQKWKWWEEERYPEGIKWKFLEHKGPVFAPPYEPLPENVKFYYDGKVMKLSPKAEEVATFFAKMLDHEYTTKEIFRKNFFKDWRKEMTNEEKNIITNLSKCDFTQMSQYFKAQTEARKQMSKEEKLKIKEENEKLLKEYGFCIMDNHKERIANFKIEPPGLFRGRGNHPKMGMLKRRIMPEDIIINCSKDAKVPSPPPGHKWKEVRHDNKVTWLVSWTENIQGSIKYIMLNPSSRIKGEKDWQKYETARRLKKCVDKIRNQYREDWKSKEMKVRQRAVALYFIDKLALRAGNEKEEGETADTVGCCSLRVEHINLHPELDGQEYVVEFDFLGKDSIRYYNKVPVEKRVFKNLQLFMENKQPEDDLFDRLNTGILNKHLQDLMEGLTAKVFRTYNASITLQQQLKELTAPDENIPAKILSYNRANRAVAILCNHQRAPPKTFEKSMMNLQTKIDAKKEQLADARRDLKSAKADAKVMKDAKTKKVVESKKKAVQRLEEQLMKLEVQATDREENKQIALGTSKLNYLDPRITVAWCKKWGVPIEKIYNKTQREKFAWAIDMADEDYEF

Escherichia coli = experiment: Antimicrobial activity against Escherichia coli ATCC 25922 after overnight incubation; format: functional; how it was run: as §1
Enterococcus faecalis = experiment: Antimicrobial activity against Streptococcus faecalis ATCC 29212 after overnight incubation; format: functional; how it was run: as §1
Pseudomonas aeruginosa = experiment: Antimicrobial activity against Pseudomonas aeruginosa ATCC 27853 after overnight incubation; format: functional; how it was run: as §1
DNA topoisomerase 1 [2] = molecular target: T2, DNA topoisomerase 1 (Homo sapiens, UniProt P11387); experiment: Inhibition of DNA topoisomerase 1
T2 sequence (P11387 whole entry): T1 sequence (whole entry)

[3] = molecular target: T1, DNA topoisomerase 1 (Homo sapiens); experiment: Inhibition of human DNA topoisomerase 1 assessed as inhibition of uncoiling of supercoiled Tetrahymena pHOT1 DNA at > 1000 uM after 30 mins by agarose gel electrophoresis
How it was run: (§2)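 Human placental topoisomerase I (1 unit relaxes 0.5 µg DNA in 15 min at 37 °C) was used with 0.25 µg supercoiled pHOT1 plasmid. Fatty acids in DMSO were tested at final 1000, 800, 500, 100 and 10 µM for 30 min at 37 °C. Reactions were stopped with SDS, then proteinase K (final 0.05 mg/mL, 30 min, 37 °C). Products were run on 1% agarose, stained with ethidium bromide, and bands imaged and quantitated.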

[4] = molecular target: T1, DNA topoisomerase 1 (Homo sapiens); experiment: Inhibition of human DNA topoisomerase 1 assessed as inhibition of uncoiling of supercoiled Tetrahymena pHOT1 DNA at 800 uM after 30 mins by agarose gel electrophoresis; how it was run: as §2
DNA topoisomerase 1 [5] = molecular target: T2, DNA topoisomerase 1; experiment: Inhibition of human DNA topoisomerase 1

MIC (Staphylococcus aureus): > 400 µM | inhibition [1]: inactive | MIC (Escherichia coli): > 400 µM | MIC (Enterococcus faecalis): > 400 µM | MIC (Pseudomonas aeruginosa): > 400 µM
SMILES: CCCCCCCCCCCCCCCC(=O)O [PALMITIC ACID]

IC50 (DNA topoisomerase 1 [2]): > 1000 µM
SMILES: CCCCCCCC/C=C/CCCCCCCC(=O)O [ELAIDIC ACID]

inhibition [3]: inactive
SMILES: CCCCCCC#CCCC#CCCCC(=O)O

IC50 (DNA topoisomerase 1 [2]): 31 µM
SMILES: CCCCCCCC/C=C\CCCCCCCC(=O)O [OLEIC ACID]

MIC (Staphylococcus aureus): 240 µM (≈ 60.6 µg/mL) | MIC (Enterococcus faecalis): 160 µM (≈ 40.4 µg/mL)
SMILES: CC(C)CCC/C=C\CC/C=C\CCCC(=O)O

MIC (Staphylococcus aureus): 80 µM (≈ 20.2 µg/mL) | inhibition [4]: Active | MIC (Enterococcus faecalis): 200 µM (≈ 50.5 µg/mL)
SMILES: CCCCCC/C=C\CC/C=C\CCCC(=O)O
Activity (Escherichia coli): inactive | Activity (Pseudomonas aeruginosa): inactive

IC50 (DNA topoisomerase 1 [5]): 900 nM
SMILES: CCCCCCCCCCCCCCCCC/C=C\CC/C=C\CCCC(=O)O
